Data on one compound can be found in ChEMBL document CHEMBL1255440, “An antimicrobial peptide that targets DNA repair intermediates in vitro inhibits Salmonella growth within murine macrophages” (Antimicrob Agents Chemother, 2010).

Data set [1] relates to Salmonella typhimurium. Kind of data set: Antibacterial activity against 10 MOI Salmonella enterica subsp. enterica serovar Typhimurium G785 transfected with SOS-inducible beta-galactosidase reporter infected in mouse J774A1 cells assessed as bacterial number at 50 uM after 4 hrs postinfection. Format: functional, J774.A1. In short, it runs like this: (§1)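 J774A.1 cells infected at MOI 10 with sulA promoter-lacZ reporter strain G785 using the gentamicin-protection protocol, treated with peptide (DMSO vehicle controls) plus 15 μg/ml gentamicin for 4 or 24 h. Released bacteria were plated for colony counts in parallel, and were incubated with 33 μM C12FDG (with 0.2 mM EDTA) in LB for 2 h at 37°C. Flow cytometry gave % fluorescein-positive among LPS-antibody-positive particles; Wilcoxon exact test.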

Data set [2] concerns J774.A1. Kind of data set: Cytotoxicity against mouse J774A1 cells assessed as metabolic activity at 50 uM after 24 hrs by MTT assay. The format is ADME, cell-based. The following applies: j774.a1, 24 h. In short, it runs like this: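 Cells seeded at 40,000/well in 96-well plates, overnight 37°C 5% CO2, then treated 24 h in fresh DMEM. MTT (4 mg/ml stock in PBS) added for up to 3 h. Formazan solubilized overnight at 37°C in SDS/dimethylformamide/acid lysis buffer, OD read at 575 nm. Paired t tests.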
Background: Tetrazolium dyes change colour on reduction, which living cells bring about.

Data set [3] concerns J774.A1. Kind of data set: Drug uptake in mouse J774A1 cells assessed as total peptide concentration at 50 uM after 5 hrs at 4 degC by HPLC analysis. The format is ADME, cell-based. As to conditions: j774.a1, 5 h. A digest of the protocol:
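J774A.1 cells were seeded at 300,000 per well and allowed to adhere for 24 h at 37°C in 5% CO2. Medium was replaced with DMEM containing unlabeled peptide, and cells were held at 37°C or 4°C. After three washes in ice-cold PBS, cells were lysed in NP-40 buffer and debris spun out. Reverse-phase HPLC was read at 280 nm. Peaks at 17.5 and 17.75 min were integrated against a standard curve. Intracellular mM was calculated from 300,000 cells at 1 pl each, using monomer mass.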

Data set [4] deals with J774.A1. Kind of data set: Drug uptake in mouse J774A.1 cells assessed as dimer to monomer peptide ratio at 150 uM after 24 hrs at 4 degC by HPLC analysis. As to conditions: J774A.1, 24 h.
Data set [5] deals with J774.A1. Nature of the data set: Drug uptake in mouse J774A1 cells at 0.5 uM after 5 mins by confocal laser microscopy. The format is ADME, cell-based. The following applies: j774.a1, 5 min. A digest of the protocol:
(§2)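 Cells were seeded at 200,000 per chamber-slide well and left to adhere overnight at 37°C. They were then exposed in DMEM to peptide carrying an N-terminal rhodamine label, at 37°C or, where stated, 4°C. Cells were washed three times in PBS, fixed in 4% paraformaldehyde for 30 min, and mounted in antifade. Optical slices near the cell centre were imaged by confocal laser microscopy.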

A short description of data set [6]: Cytotoxicity against mouse peritoneal macrophages assessed as dead cells at 150 uM by propidium iodide assay. The format is cell-based. The following applies: peritoneal macrophage cell. A digest of the protocol:
(§3)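 Cells seeded at 300,000/well and allowed to adhere, then given fresh DMEM with or without peptide for 24 h. Cells trypsinized, stained with a mammalian Live/Dead viability/cytotoxicity kit and analyzed by flow cytometry. Wilcoxon exact test.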

Data set [7] can be described thus: Drug uptake in mouse peritoneal macrophages assessed as dimer to monomer peptide ratio at 50 uM after 24 hrs at 37 degC by HPLC analysis. Format: ADME, cell-based. As to conditions: peritoneal macrophage cell. In short, it runs like this: (§4)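 Macrophages were elicited in 8–12-week-old female BALB/c mice with 4% thioglycolate i.p. and harvested by lavage 4 days later. Cells were seeded at 300,000 per well for 24 h, then given unlabeled peptide in DMEM for 24 h at 37°C. Lysates were run on reverse-phase HPLC at A280. Monomer (17.5 min) and dimer (17.75 min) peak areas were compared with a standard curve. Concentration assumed 1 pl per cell; values are means of three determinations.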

Data set [8] deals with J774.A1. Kind of data set: Drug uptake in mouse J774A1 cells assessed as dimer to monomer peptide ratio at 150 uM after 24 hrs at 37 degC by HPLC analysis. The format is ADME, cell-based. As to conditions: j774.a1, 24 h. A digest of the protocol: (§5)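 J774A.1 cells were incubated with unlabeled peptide for 5 or 24 h at 37°C or 4°C, washed in ice-cold PBS and lysed with NP-40 buffer. Lysates were run on reverse-phase HPLC with an acetonitrile/0.1% TFA gradient and A280 fractions. Monomer (~17.5 min) and dimer (~17.75 min) peak areas were compared against a standard curve. Intracellular mM was calculated using 300,000 cells and 1 pl/cell, with concentration expressed as monomer mass.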

Data set [9] is described as follows: Cytotoxicity against mouse peritoneal macrophages assessed as dead cells at 100 uM by propidium iodide assay. As to conditions: peritoneal macrophage cell. Format: cell-based. In short, it runs like this:
as §3

Data set [10] can be described thus: Drug uptake in mouse peritoneal macrophages assessed as dimer to monomer peptide ratio at 100 uM after 24 hrs at 37 degC by HPLC analysis. As to conditions: peritoneal macrophage cell. Format: ADME, cell-based. In short, it runs like this:
as §4

Data set [11] has as its system Salmonella typhimurium. Nature of the data set: Antibacterial activity against 1 MOI Salmonella enterica subsp. enterica serovar Typhimurium infected in mouse J774A1 cells assessed as reduction in bacterial growth after 24 hrs. The format is functional, organism-based. The following applies: J774.A1. In short, it runs like this: (§6)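 J774A.1 cells or thioglycolate-elicited BALB/c peritoneal macrophages seeded at 200,000/well, overnight 37°C 5% CO2; infected with GFP strain SDT1416, 1 h invasion, washed, 1 h in DMEM with 15 μg/ml gentamicin. Then fresh DMEM plus 15 μg/ml gentamicin with or without peptide (DMSO vehicle) for 24 h at 37°C; macrophages lysed with 1% Triton X-100, plated on LB agar for CFU.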

In data set [12] the test system is J774.A1. Kind of data set: Drug uptake in mouse J774A.1 cells assessed as total peptide concentration at 100 uM after 24 hrs at 4 degC by HPLC analysis. The following applies: J774A.1, 24 h.
The subject of data set [13] is J774.A1. Kind of data set: Drug uptake in mouse J774A1 cells assessed as total peptide concentration at 100 uM after 5 hrs at 37 degC by HPLC analysis. Format: ADME, cell-based. As to conditions: j774.a1, 5 h. A digest of the protocol: as §5
Data set [14] deals with J774.A1. Nature of the data set: Drug uptake in mouse J774A1 cells assessed as dimer to monomer peptide ratio at 150 uM after 5 hrs at 4 degC by HPLC analysis. Format: ADME, cell-based. As to conditions: j774.a1, 5 h. A digest of the protocol: as §5
Data set [15] deals with J774.A1. Kind of data set: Drug uptake in mouse J774A1 cells assessed as dimer to monomer peptide ratio at 150 uM after 5 hrs at 37 degC by HPLC analysis. Format: ADME, cell-based. As to conditions: j774.a1, 5 h. A digest of the protocol:
as §5

Data set [16] has as its system Salmonella typhimurium. Nature of the data set: Antibacterial activity against 1 MOI Salmonella enterica subsp. enterica serovar Typhimurium infected in mouse peritoneal macrophages assessed as reduction in bacterial growth at 150 uM after 24 hrs relative to DMEM control. Also noted: scale not given: the % may be the effect or the level left. The format is functional. A digest of the protocol:
as §6

Data set [17] relates to J774.A1. Kind of data set: Drug uptake in mouse J774A1 cells at 10 uM after 4 hrs at 4 degC by confocal laser microscopy. The following applies: j774.a1, 4 h. The format is ADME, cell-based. A digest of the protocol:
as §2

In data set [18] the test system is Salmonella typhimurium. Nature of the data set: Antibacterial activity against Salmonella enterica subsp. enterica serovar Typhimurium SDT1416. The format is functional. In short, it runs like this: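 MIC by NCCLS broth microdilution against GFP-expressing strain SDT1416.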
Data set [19] concerns Salmonella typhimurium. Kind of data set: Antibacterial activity against 10 MOI Salmonella enterica subsp. enterica serovar Typhimurium G785 transfected with SOS-inducible beta-galactosidase reporter infected in mouse J774A1 cells assessed as bacterial number at 150 uM after 24 hrs postinfection. Format: functional, J774.A1. In short, it runs like this:
as §1

Data set [20] in a line: Cytotoxicity against mouse peritoneal macrophages assessed as live cells at 150 uM by calcein AM assay. The format is cell-based, Peritoneal macrophage cell. As to conditions: read-out: Activity. In short, it runs like this:
as §3

The subject of data set [21] is Salmonella typhimurium. Nature of the data set: Antibacterial activity against 1 MOI Salmonella enterica subsp. enterica serovar Typhimurium infected in mouse peritoneal macrophages assessed as reduction in bacterial growth at 50 uM after 24 hrs. The format is functional. Also noted: scale not given: the % may be the effect or the level left. A digest of the protocol:
as §6

Data set [22] relates to J774.A1. Nature of the data set: Drug uptake in mouse J774A.1 cells assessed as dimer to monomer peptide ratio at 50 uM after 24 hrs at 4 degC by HPLC analysis. The following applies: J774A.1, 24 h.

The structures appear in SMILES notation. In brackets after ≈: the same amount, converted by molar mass.

For orientation: MIC means the smallest concentration in the dilution series that meets the test's criterion for growth inhibition. For `N=C(N)NCCC[C@@H](NC(=O)[C@@H](CS)NC(=O)[C@@H](Cc1ccc(O)cc1)NC(=O)[C@@H](Cc1c[nH]c2ccccc12)NC(=O)[C@@H](CCCNC(=N)N)NC(=O)[C@H](N)Cc1c[nH]c2ccccc12)C(=O)O`, the Activity is 57.1% with Salmonella typhimurium [1]; “Non-toxic” in the data set with J774.A1 [2]; 9.2% in data set [6]; 3.1% in data set [9]; “Dose-dependent effect” in the data set on Salmonella typhimurium [11]; 72.3% in the data set on Salmonella typhimurium [16]. The values for the Activity with Salmonella typhimurium [19] and in the data set with Salmonella typhimurium [21] were 1.9% and 34%, respectively. Further, the Drug uptake in the data set on J774.A1 [3] is reported as 1.2 mM; in the data set on J774.A1 [5], “Active”; with J774.A1 [12], 32.9 mM; in the data set on J774.A1 [13], 8 mM; with J774.A1 [17], “Not Active”. Moreover, the Ratio stood at 15.5 with J774.A1 [4]; 0.9 in data set [7]; 12.5 in the data set on J774.A1 [8]; 0.7 in data set [10]; 8.8 in the data set on J774.A1 [14]; 11 in the data set with J774.A1 [15]. Besides, in the data set with J774.A1 [22], the Ratio was 7.4. In addition, the MIC in the data set on Salmonella typhimurium [18] worked out at 64 µM (≈ 62 µg/mL). In addition, the viability at 150 µM in [20] is 87.9%.
